In ChEMBL document CHEMBL4765399, “Design, synthesis, and biological evaluation of 5-((8-methoxy-2-methylquinolin-4-yl)amino)-1H-indole-2-carbohydrazide derivatives as novel Nur77 modulators” (Eur J Med Chem, 2020):
The source made the active and inactive calls. The rule behind the calls is not given here.

Experiments:
HepG2 [1] = experiment: Antitumor activity against human HepG2 cells xenografted in BALB/c mouse assessed as induction of autophagy by measuring increase in LC3-II level in tumor tissue at 10 to 20 mg/kg/day, ip administered for 15 days by immunohistochemical analysis; assay type: functional, organism-based; details: dose 10-20 mg/kg/day, time 15.0 day
Method in brief: (§1)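 HepG2 cells (5×10^6) injected subcutaneously into flanks of 4-week-old male Balb/c nude mice. At about 100 mm³, 15 mice were randomized to vehicle, 10 or 20 mg/kg i.p. once daily for 15 days. Tumors were then excised for immunostaining of paraffin sections (5 μm) or for western blot.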

HepG2 [2] = experiment: Induction of apoptosis in human HepG2 cells assessed as live cells at 2 uM incubated for 12 hrs by Annexin V-FITC/PI staining based flow cytometry (reference value: 90.7 to 94%); assay type: functional
HepG2 [3] = experiment: Induction of apoptosis in human HepG2 cells transfected with shNur77 assessed as increase in cleaved PARP level at 2 uM incubated for 12 hrs by Western blot analysis; assay type: functional, cell-based
Method in brief: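 HepG2 carrying scrambled or Nur77 shRNA exposed to 2.0 µM for 12 h. RIPA lysates with protease/phosphatase inhibitors, 40-80 µg protein by BCA resolved on SDS-PAGE, moved to nitrocellulose, milk-blocked, probed overnight for PARP cleavage and Nur77 with HRP secondaries, chemiluminescent detection.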

[4] = molecular target: T1, Nuclear receptor subfamily 4immunitygroup A member 1 (Homo sapiens, UniProt P22736); experiment: Binding affinity to Nur77 ligand binding domain (unknown origin) assessed as decrease in fluorescence intensity of protein at 332 nm at 0.2 to 4 uM by fluorescence titration based analysis; details: filed as modulator, dose 0.2-4 µM
Method in brief: (§2)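 Intrinsic tryptophan fluorescence quench: 1 μM Nur77-LBD titrated with 0–4 μM ligand in about 0.2 μM steps (20 points). After 30 min at room temperature, read at 25 °C, excitation 280 nm, emission 340 nm. KD fitted to a two-state 1:1 complex model.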

SMMC-7721 = experiment: Induction of endoplasmic reticulum stress in human SMMC-7721 cells assessed as increase in TRB3 protein expression incubated for 12 hrs by Western blot analysis; assay type: functional, cell-based; details: dose 0.5-2 µM
Method in brief: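 HepG2, QGY-7703 and SMMC-7721 treated with graded concentrations for 12 h. Lysed in RIPA with inhibitors; 40-80 µg protein separated by SDS-PAGE, blotted to nitrocellulose, blocked 1 h in 5% milk, primary antibodies overnight (LC3, Beclin1, Bip, CHOP, TRB3), HRP secondaries, chemiluminescence.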

HepG2 [5] = experiment: Induction of apoptosis in human HepG2 cells transfected with shRNA assessed as early apoptotic cells at 2 uM incubated for 12 hrs by Annexin V-FITC/PI staining based flow cytometry (reference value: 5.09%); assay type: functional
HepG2 [6] = experiment: Antitumor activity against human HepG2 cells xenografted in BALB/c mouse assessed as induction of ER stress by measuring increase in bip level in tumor tissue at 10 to 20 mg/kg/day, ip administered for 15 days by western blot analysis; assay type: functional, organism-based; details: dose 10-20 mg/kg/day, time 15.0 day; method in brief: as §1
QGY-7703 = experiment: Antiproliferative activity against human QGY-7703 cells assessed as reduction in cell viability at 2 uM by MTT assay; assay type: functional, cell-based; details: time 12-48 hrs, TDE = time-dependent effect
Method in brief: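 Cells treated with 2.0 µM over a time course; viability read by MTT. HepG2, SMMC-7721 kept in DMEM, QGY-7703 in RPMI 1640, with 10% FBS at 37 °C and 5% CO2.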

HepG2 [7] = experiment: Upregulation of RARgamma expression in human HepG2 cells at 2 uM incubated for 2 to 12 hrs by Western blot analysis; assay type: functional, cell-based; details: time 2-12 hrs
Method in brief: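 HepG2 cells given 2.0 µM for the indicated times. RXRα, RARγ and Nur77 detected by western blot: RIPA lysis with protease and phosphatase inhibitors, 40-80 µg protein by SDS-PAGE, nitrocellulose, 5% milk block, primary antibody overnight, HRP secondary, chemiluminescence read-out.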

HepG2 [8] = experiment: Antitumor activity against human HepG2 cells xenografted in BALB/c mouse assessed as reduction in PCNA expression in tumor tissue at 10 to 20 mg/kg/day, ip for 15 days by western blot analysis; assay type: functional, organism-based; details: dose 10-20 mg/kg/day, time 15.0 day; method in brief: as §1
HepG2 [9] = experiment: Induction of apoptosis in human HepG2 cells assessed as Bax/Bcl-2 ratio at 2 uM pretreated with ER stress inhibitor, 4-PBA for 2 hrs followed by incubation with compound for 12 hrs by Western blot analysis; assay type: functional, cell-based
HepG2 [10] = experiment: Antitumor activity against human HepG2 cells xenografted in BALB/c mouse assessed as tumor growth inhibition at 20 mg/kg/day, ip administered for 15 days; assay type: functional; details: 360 h, time 15 day
Method in brief: (§3)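 Subcutaneous flank xenograft of 5×10^6 HepG2 cells in 4-week-old male Balb/c nude mice. At about 100 mm³, 15 mice were randomized into three groups: vehicle, 10 or 20 mg/kg i.p. daily for 15 days. Tumor size was measured every day, and tumors were excised and weighed at the end.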

[11] = molecular target: T1, Nuclear receptor subfamily 4immunitygroup A member 1; experiment: Binding affinity to Nur77 ligand binding domain (unknown origin) assessed as dissociation constant by fluorescence titration based analysis; method in brief: as §2
HepG2 [12] = experiment: Antitumor activity against human HepG2 cells xenografted in BALB/c mouse assessed as tumor weight at 20 mg/kg/day, ip administered for 15 days (reference value: 0.86 +/- 0.18 g); assay type: functional; details: dose 10 mg/kg/day; time 15 day; in the assay text read “10 mg/kg/day” for “20 mg/kg/day”; method in brief: as §3
Mus musculus = experiment: Induction of Nur77 expression in tumor tissue of BALB/c mouse xenografted with human HepG2 cells at 10 to 20 mg/kg/day, ip administered for 15 days by western blot analysis; details: dose 10-20 mg/kg/day, time 15.0 day
HepG2 [13] = experiment: Induction of endoplasmic reticulum stress in Nur77 […] human HepG2 cells assessed as CHOP protein expression at 2 uM incubated for 6 to 12 hrs by Western blot analysis; assay type: functional, cell-based; details: time 6-12 hrs
Method in brief: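 HepG2 and shNur77 HepG2 exposed to DMSO or 2.0 µM for 6 and 12 h; lysates immunoblotted for TRB3, Bip, CHOP and Nur77 (SDS-PAGE, nitrocellulose, overnight primary antibodies, HRP secondary, chemiluminescence).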

HepG2 [14] = experiment: Antitumor activity against human HepG2 cells xenografted in BALB/c mouse assessed as induction of ER stress by measuring increase in TRB3 level in tumor tissue at 10 to 20 mg/kg/day, ip administered for 15 days by immunohistochemical analysis; assay type: functional, organism-based; details: dose 10-20 mg/kg/day, time 15.0 day; method in brief: as §1
HepG2 [15] = experiment: Antitumor activity against human HepG2 cells xenografted in BALB/c mouse assessed as induction of ER stress by measuring increase in TRB3 level in tumor tissue at 10 to 20 mg/kg/day, ip administered for 15 days by western blot analysis; assay type: functional, organism-based; details: dose 10-20 mg/kg/day, time 15.0 day; method in brief: as §1
[16] = molecular target: T1, Nuclear receptor subfamily 4immunitygroup A member 1; experiment: Modulation of Nur77 in human HepG2 cells assessed as induction of nuclear […] pretreated with nuclear export inhibitor, LMB followed by incubation with compound for 12 hrs by fluorescence microscopic analysis; assay type: cell-based
HepG2 [17] = experiment: Antitumor activity against human HepG2 cells xenografted in BALB/c mouse assessed as reduction in PCNA expression in tumor tissue at 10 to 20 mg/kg/day, ip for 15 days by immunocytochemistry staining; assay type: functional, organism-based; details: dose 10-20 mg/kg/day, time 15.0 day; method in brief: as §1

T1 sequence (P22736 whole entry, the tested form may be a part): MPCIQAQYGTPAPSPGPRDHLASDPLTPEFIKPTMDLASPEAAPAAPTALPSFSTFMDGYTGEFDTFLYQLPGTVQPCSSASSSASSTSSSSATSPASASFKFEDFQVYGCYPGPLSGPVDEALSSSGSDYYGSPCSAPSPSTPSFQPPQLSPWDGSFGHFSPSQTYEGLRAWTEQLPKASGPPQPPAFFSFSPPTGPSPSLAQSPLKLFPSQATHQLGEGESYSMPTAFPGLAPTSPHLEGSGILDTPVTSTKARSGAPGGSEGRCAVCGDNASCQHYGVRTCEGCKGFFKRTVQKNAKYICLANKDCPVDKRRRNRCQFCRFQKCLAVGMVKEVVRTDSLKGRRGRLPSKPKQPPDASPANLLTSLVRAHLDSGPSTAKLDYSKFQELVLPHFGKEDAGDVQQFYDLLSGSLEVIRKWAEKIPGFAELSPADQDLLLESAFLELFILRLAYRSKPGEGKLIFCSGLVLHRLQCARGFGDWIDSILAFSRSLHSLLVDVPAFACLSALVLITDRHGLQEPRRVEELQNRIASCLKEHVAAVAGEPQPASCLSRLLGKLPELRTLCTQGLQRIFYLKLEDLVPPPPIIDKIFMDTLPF

## COc1cccc2c(Nc3ccc4[nH]c(C(=O)N/N=C/c5ccc(SC)cc5)cc4c3)cc(C)nc12
HepG2 [1]
  Activity: Active
HepG2 [2]
  Activity: 8.8%
HepG2 [3]
  Activity: inactive
[4]
  Activity: Active
SMMC-7721
  Activity: Dose-dependent effect
HepG2 [5]
  Activity: 16.2%
HepG2 [6]
  Activity: Active
QGY-7703
  Activity: Tde
HepG2 [7]
  Activity: inactive
HepG2 [8]
  Activity: Active
HepG2 [9]
  Activity: inactive
HepG2 [10]
  inhibition in vivo at 20 mg/kg/day: 62.4%
[11]
  Kd: 1340 nM
HepG2 [12]
  Activity: 0.5 g
Mus musculus
  Activity: Active
HepG2 [13]
  Activity: inactive
HepG2 [14]
  Activity: Active
HepG2 [15]
  Activity: Active
[16]
  Activity: inactive
HepG2 [17]
  Activity: Active
